The subject of assay [1] is MDA-MB-231. The assay is described as follows: Antiproliferative activity against human MDA-MB-231 cells after 72 hrs by CCK8 assay. It counts as functional, cell-based. The settings on record: MDA-MB-231, 72 h. Summed up:
(§1)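 CCK-8 proliferation assay with CA-4 as positive control. IC50 is the concentration giving 50% inhibition of proliferation. Mean ± SEM from three independent experiments.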

Assay [2] relates to SK-OV-3. Description: Antiproliferative activity against human SKOV3 cells after 72 hrs by CCK8 assay. In kind it is functional, cell-based. The settings on record: SK-OV-3, 72 h. Summed up: as §1
In assay [3] the test system is MCF7. Description: Antiproliferative activity against human MCF7 cells after 72 hrs by CCK8 assay. In kind it is functional, cell-based. As to conditions: MCF7, 72 h. In short, it runs like this: as §1
Assay [4] relates to CT26. The assay is described as follows: Antiproliferative activity against mouse CT26 cells after 72 hrs by CCK8 assay. In kind it is functional, cell-based. As to conditions: CT26, 72 h. Summed up: as §1
In assay [5] the test system is HeLa. The assay is described as follows: Antiproliferative activity against human HeLa cells after 72 hrs by CCK8 assay. It counts as functional, cell-based. Summed up: as §1
For assay [6], the system named is A549. Description: Antiproliferative activity against human A549 cells after 72 hrs by CCK8 assay. The settings on record: A549, 72 h. In kind it is functional, cell-based. In short, it runs like this: as §1
Assay [7] relates to SK-OV-3. Description: Antimigratory activity against human SKOV3 cells assessed as wound closure at 160 nM after 24 hrs by microscopy based scratch wound assay (reference value: 79.5 +/- 2.8%). It counts as functional.
Assay [8] is filed under the species Bos taurus. The assay is described as follows: Inhibition of bovine MAP-rich tubulin polymerization at 10 uM measured every 1 min for 30 mins relative to control. In short, it runs like this:
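Purified tubulin polymerization followed at 37 °C by absorbance at 340 nm, read every 1 min for 30 min. Test concentrations 2.5, 10 and 40 µM. CA-4 at 10 µM served as positive control and DMSO (1%, v/v) as vehicle. Polymerization is expressed relative to the vehicle group.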

The subject of assay [9] is SK-OV-3. The assay is described as follows: Antimigratory activity against human SKOV3 cells assessed as number of migrated cells at 50 nM after 24 hrs by crystal violet staining based transwell migration assay (reference value: 49.3 to 50.7). In kind it is functional.
Assay [10] concerns SK-OV-3. Description: Antimigratory activity against human SKOV3 cells assessed as number of migrated cells at 100 nM after 24 hrs by crystal violet staining based transwell migration assay (reference value: 49.3 to 50.7). In kind it is functional.
Assay [11] concerns SK-OV-3. Description: Antimigratory activity against human SKOV3 cells assessed as wound closure at 80 nM after 24 hrs by microscopy based scratch wound assay (reference value: 79.5 +/- 2.8%). It counts as functional.
Assay [12] relates to SK-OV-3. The assay is described as follows: Antimigratory activity against human SKOV3 cells assessed as number of migrated cells at 25 nM after 24 hrs by crystal violet staining based transwell migration assay (reference value: 49.3 to 50.7). In kind it is functional.

Active and inactive are the calls of the source. The calls are words filed in the database; no cut-off is given here.

In the case of `COc1cc(-c2nn(C)cc2-c2ccc(SC)cc2)cc(OC)c1OC`, the IC50 was 307 nM in assay [1] and 155 nM in assay [2].
Consider `CCOc1ccc(-c2c(-c3cc(OC)c(OC)c(OC)c3)nn(C(C)(C)C)c2N)cc1`, for which the IC50 in [1] was 2570 nM; in assay [2], 1120 nM.
Regarding `COc1ccc(-c2c(-c3cc(OC)c(OC)c(OC)c3)nn(C)c2N)cc1F`, the IC50 in assay [1] was found to be 36400 nM; in [2], 31800 nM.
`COc1ccc(-c2cn(C)nc2-c2cc(OC)c(OC)c(OC)c2)cc1F`: the IC50 in assay [3] was 37.2 nM; in assay [4], 58.7 nM; in assay [5], 28.8 nM; in assay [6] it was 141 nM; in assay [1] it was 41 nM; in assay [2], 55 nM.
For the molecule `CCOc1ccc(-c2cnn(C)c2-c2cc(OC)c(OC)c(OC)c2)cc1`, the IC50 in [3] was determined as 39.9 nM; in assay [4], 165 nM; in [5], 93.1 nM; in [6] it was 99 nM; in assay [1] it was 72 nM; in [2], 43 nM.
In the case of `COc1ccc(-c2c(-c3cc(OC)c(OC)c(OC)c3)nn(-c3ccc(F)cc3)c2N)cc1F`, the IC50 in [1] turned out to be 24600 nM; in assay [2], 33200 nM.
For `COc1ccc(-c2cn(C)nc2-c2cc(OC)c(OC)c(OC)c2)cc1` the same measures were 166 nM and 89 nM.
The corresponding values for `COc1ccc(-c2c(-c3cc(OC)c(OC)c(OC)c3)nn(C(C)(C)C)c2N)cc1F` are 29500 nM and 16900 nM.
Consider `CCOc1ccc(-c2c(-c3cc(OC)c(OC)c(OC)c3)nn(-c3ccc(OC)cc3)c2N)cc1`, for which the IC50 in [1] came to 2010 nM; in [2], 1210 nM.
Consider `COc1ccc(-n2nc(-c3cc(OC)c(OC)c(OC)c3)c(-c3ccc(SC)cc3)c2N)cc1`, for which the IC50 in assay [1] was found to be 7050 nM; in [2] it was 14000 nM.
The corresponding values for `COc1cc(-c2nn(C(C)(C)C)c(N)c2-c2ccc(SC)cc2)cc(OC)c1OC` are 20800 nM and 24200 nM.
As for `COc1ccc(-c2c(-c3cc(OC)c(OC)c(OC)c3)nn(C(C)(C)C)c2N)cc1`, the IC50 came out at 31300 nM in [1] and 40300 nM in assay [2].
Consider `COc1ccc(-c2c(-c3cc(OC)c(OC)c(OC)c3)nn(-c3ccc(F)cc3)c2N)cc1`, for which the concentration for half-maximal inhibition (IC50) in [1] worked out at 33700 nM; in [2], 28900 nM.
Turning to `CCOc1ccc(-c2c(-c3cc(OC)c(OC)c(OC)c3)nn(C)c2N)cc1`, the IC50 in assay [1] was determined as 490 nM; in assay [2], 338 nM.
For `COc1cc(-c2c(-c3ccc(SC)cc3)cnn2C)cc(OC)c1OC` the same measures were 41 nM and 52 nM.
In the case of `COc1cc(-c2nn(C)c(N)c2-c2ccc(SC)cc2)cc(OC)c1OC`, the IC50 was found to be 748 nM in assay [1] and 438 nM in assay [2].
For `COc1ccc(/C=C\c2cc(OC)c(OC)c(OC)c2)cc1O` [COMBRETASTATIN A4], the IC50 in assay [3] worked out at 39.1 nM; in assay [4] it was 45.1 nM; in assay [5] it was 14.2 nM; in [6] it was 94.3 nM; in assay [1], 4.5 nM; in assay [2], 5.9 nM. Also, the Activity was 29.2% in assay [7]; 20.7 in assay [9]; 18.3 in assay [10]; 41.9% in assay [11]; 26.3 in assay [12]. Further, the inhibition entry in assay [8] was “Active”.
Consider `COc1ccc(-c2cnn(C)c2-c2cc(OC)c(OC)c(OC)c2)cc1F`, for which the concentration for half-maximal inhibition (IC50) in [3] was 113 nM; in assay [4], 151 nM; in [5], 112 nM; in assay [6], 187 nM; in [1], 57 nM; in assay [2], 66 nM.
In the case of `CCOc1ccc(-c2c(-c3cc(OC)c(OC)c(OC)c3)nn(-c3ccc(F)cc3)c2N)cc1`, the IC50 in assay [1] came out at 1660 nM; in assay [2] it was 2830 nM.
As to `COc1ccc(-c2cnn(C)c2-c2cc(OC)c(OC)c(OC)c2)cc1`, the figures for the IC50 in assay [1] and in assay [2] were 74 nM and 69 nM, respectively.
The corresponding values for `COc1ccc(-c2c(-c3cc(OC)c(OC)c(OC)c3)nn(C)c2N)cc1` are 31100 nM and 16300 nM.
For `COc1ccc(-n2nc(-c3cc(OC)c(OC)c(OC)c3)c(-c3ccc(OC)c(F)c3)c2N)cc1` the same measures were 18400 nM and 14700 nM.
For `COc1ccc(-c2c(-c3cc(OC)c(OC)c(OC)c3)nn(-c3ccc(OC)cc3)c2N)cc1` the same measures were 15900 nM and 19000 nM.
`COc1cc(-c2nn(-c3ccc(F)cc3)c(N)c2-c2ccc(SC)cc2)cc(OC)c1OC`: the 50% inhibitory concentration (IC50) in assay [1] came to 22900 nM; in [2], 7370 nM.

Source of the values: ChEMBL document CHEMBL4270544, “Design, synthesis and biological evaluation of a novel tubulin inhibitor 7a3 targeting the colchicine binding site” (Eur J Med Chem, 2018).
